The source of these data is ChEMBL document CHEMBL1165945, “Study of benzo[a]phenazine 7,12-dioxide as selective hypoxic cytotoxin-scaffold. Identification of aerobic-antitumoral activity through DNA fragmentation” (Bioorg Med Chem, 2010).

The subject of series [1] is Calf thymus DNA. The experiment in a line: Binding affinity to calf thymus DNA assessed as ratio of final absorbance area to the absorbance at 100 uM after 24 hrs by UV spectrophotometer analysis relative to control. It is filed as nucleic-acid assay. Conditions: Bos taurus. Put shortly: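 Calf thymus DNA was stirred 24 h at 4 °C in 10 mM Tris–HCl pH 7.4, then diluted. Compound at 10^-4 M (≤5% solvent) was diluted in water to 2 × 10^-5 M. This was mixed 1:1 by volume with the DNA solution and rotated 24 h. UV spectra were taken at 20 °C. The ratio is the area of a 20 nm band centred on λmax at 24 h over that at 0 h (a24/a0).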

Series [2] can be described thus: Cytotoxicity against chinese hamster V79 cells assessed as survival fraction under hypoxic condition at 20 uM after 7 days by crystal violet staining relative to control. The settings on record: read-out: Activity. Format: cell-based, Cricetulus griseus. The method, boiled down: (§1)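 V79 suspension cultures were set at 2 × 10^4 cells/mL in EMEM with 10% FBS and 10 mM HEPES, under aerobic or hypoxic gassing. Compound at 20 µM was added 30 min after gassing began, in duplicate flasks, with a DMSO negative control. After 2 h the cells were replated (10^2–10^3 cells) for 7 days at 37 °C. Colonies of >64 cells were counted after crystal violet staining. SF = PEtreated/PEcontrol × 100; values are means of two experiments.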

Series [3] in a line: Cytotoxicity against chinese hamster V79 cells assessed as survival fraction under normoxic condition at 20 uM after 7 days by crystal violet staining relative to control. Format: cell-based, Cricetulus griseus. The settings on record: read-out: Activity. The method, boiled down: as §1
The test system of series [4] is Calf thymus DNA. The series can be described thus: Binding affinity to calf thymus DNA assessed as change in melting temperature by UV spectrophotometer analysis. It is filed as nucleic-acid assay. Conditions: Bos taurus. Put shortly:
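Calf thymus DNA in 10 mM Tris–HCl pH 7.4 was mixed with compound at a 1:1 DNA:BPDO ratio. Thermal denaturation was followed as the change in absorbance at 260 nm with temperature, in a 1-cm cell.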

For series [5], the system named is Caco-2. The series can be described thus: Cytotoxicity against human Caco-2 cells assessed as induction of DNA fragmentation under oxic condition at 10 uM after 24 hrs using ethidium bromide staining by agarose gel electrophoresis. Format: functional, cell-based. Put shortly: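 Caco-2 cells were seeded at 2 × 10^6 cells/well in 100-mm plates and exposed for 24 h under oxic conditions. Chromosomal DNA was then isolated and run on a 1% agarose gel with ethidium bromide staining to visualise fragmentation. The assay was repeated on four separate occasions.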

Activity calls are given as the source filed them. The calls are words filed in the database; no cut-off is given here.

In the case of `CC[n+]1c(-c2ccccc2)c2cc(N)ccc2c2ccc(N)cc21`, the Ratio in series [1] was determined as 0.5.
Regarding `[O-][n+]1c2ccccc2[n+]([O-])c2c3ccccc3c(O)cc21`, the viability at 168 h, 20 µM turned out to be 93% in series [2] and 100% in series [3]. For the same molecule, the Ratio in series [1] stood at 0.
The matching figures for `[O-][n+]1c2ccccc2[n+]([O-])c2c3ccccc3ccc21`: 45%, 40% and 1.
Consider `Nc1ccc2cc3ccc(N)cc3nc2c1`, for which the ΔTm in series [4] was 12 °C.
On to `CN[C@@H]1C[C@H]2O[C@@](C)([C@@H]1OC)n1c3ccccc3c3c4c(c5c6ccccc6n2c5c31)C(=O)NC4`, for which the result in series [5] was Active.
For the molecule `O=C1c2c(O)ccc(O)c2C(=O)c2c(NCCNCCO)ccc(NCCNCCO)c21`, in series [1], the Ratio stood at 0.
On the same count and under the same terms, under `COc1cc(NS(C)(=O)=O)ccc1Nc1c2ccccc2nc2ccccc12` stands 0.3.
`COc1ccc2c(c1)[n+]([O-])c1c3ccccc3ccc1[n+]2[O-]`: the viability at 168 h, 20 µM in series [2] came to 44%; in series [3] it was 88%. In addition, the Ratio in series [1] is 1.
Consider `CCOc1ccc(-c2nc3cc(-c4nc5cc(N6CCN(C)CC6)ccc5[nH]4)ccc3[nH]2)cc1`, for which the Ratio in series [1] was found to be 0.57.
